Assay outcomes from PubChem BioAssay.
PKA-R1A act – activators of PKA-R1A complex. PKA-R1A dissociation, Cy5-IP20 fluorescence polarization; scaled: DMSO 0%, 113 µM cGMP 100%. activation, % at 11.4 µM. 340,000 compounds, 0.083% hits;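 active means percent activation above the mean of all tested compounds plus 3 SD, cut at about 19% in these data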;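 further: higher means more PKAc released from R1A so a rise in polarization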
MsrA act – activators of bovine methionine sulfoxide reductase A | activation, % at 10.6 µM | purified bovine MsrA, absorbance read-out | 360,000 compounds, 0.3% hits; in the data active means activation above about 7.5%;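 further: 0% = vehicle and 100% = reference activator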
IMP-1 inhibitor – inhibitors of Pseudomonas aeruginosa IMP-1 metallo-beta-lactamase. purified IMP-1, nitrocefin hydrolysis, epi-absorbance fluorescence. inhibition, % at 5.6 µM. 290,000 compounds, 0.45% hits. AID 1556;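 active means inhibition above the mean plus 3 SD of all compounds in the same screening run, cut at about 4.5% in these data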;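 further: 0% = IMP-1 with DMSO and 100% = DMSO wells lacking enzyme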
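System: purified IMP-1 / Input: IMP-1 dispensed at 0.2 nM / Medium: 50 mM HEPES pH 7.1, 50 µM ZnSO4, 0.05% Brij 35 / Timing: 15 min enzyme–compound preincubation, then 25 min nitrocefin reaction, 25 °C / Technique: plate fluorescence quenching by hydrolysis product, ex 480/em 530 nm / Repeats: singlicate testing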
PKA-R2B act – activates the human PKA-R2B holoenzyme complex; P22694+P31323; 340,000 compounds, 0.079% hits; PKA-R2B holoenzyme dissociation, Cy5-IP20 fluorescence polarization; R2B truncated from residue 108, S112A mutant; 0% DMSO only, 100% 113 µM cGMP; activation, % at 11.4 µM;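 active means activation above a cutoff set at the mean over all compounds plus 3 SD, cut at about 18% in these data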;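 further: higher means more holoenzyme dissociation and a rise in polarization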
Target sequence (P31323 whole entry, looked up, other chains not shown, the tested form may be a part): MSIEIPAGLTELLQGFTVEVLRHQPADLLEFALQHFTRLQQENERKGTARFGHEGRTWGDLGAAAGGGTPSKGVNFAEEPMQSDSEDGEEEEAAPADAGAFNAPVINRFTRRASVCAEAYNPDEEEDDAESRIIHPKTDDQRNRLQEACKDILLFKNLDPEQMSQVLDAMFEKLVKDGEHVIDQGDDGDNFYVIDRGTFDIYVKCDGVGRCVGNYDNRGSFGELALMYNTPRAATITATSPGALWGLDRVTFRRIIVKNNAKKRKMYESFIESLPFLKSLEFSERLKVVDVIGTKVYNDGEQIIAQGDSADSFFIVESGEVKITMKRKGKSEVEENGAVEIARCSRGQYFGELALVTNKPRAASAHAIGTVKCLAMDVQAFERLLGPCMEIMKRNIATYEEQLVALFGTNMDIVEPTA
MsrA inh – bovine MsrA inhibition; purified bovine MsrA, absorbance read-out; inhibition, % at 15.5 µM; 360,000 compounds, 0.75% hits; in the data active means inhibition above about 4.5%;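 further: 0% = vehicle wells with enzyme and 100% = reference inhibitor wells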
VIM-2 inhibitor – blocks Pseudomonas aeruginosa VIM-2 metallo-beta-lactamase. purified VIM-2, nitrocefin hydrolysis, epi-absorbance fluorescence. inhibition, % at 5.6 µM. 290,000 compounds, 0.89% hits. AID 1527;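 active means inhibition above the mean of all tested compounds plus 3 SD, cutoff set per screening run, cut at about 7.5% in these data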;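 further: red hydrolysis product quenches plate fluorescence so inhibitors raise well fluorescence; 0% = enzyme with DMSO and 100% = DMSO without enzyme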
Numbers without * were called inactive; x = no result shown. Most compounds without a hit are left out; they make up all but 2.1% or so of the library.

SMILES | PKA-R1A act | MsrA act | IMP-1 inhibitor | PKA-R2B act | MsrA inh | VIM-2 inhibitor
C(=Nc1cccc2c(N=Cc3ccco3)cccc12)c1ccco1 | -7.1 | -3.3 | 16.2* | -4.1 | x | -1.1
O=C(NC1CCCCC1)C(c1ccc(O)c(O)c1)N(C(=O)Cn1nnc2ccccc21)c1cccc(O)c1 (stereo unspecified) | 1.5 | 3.8 | 10.5* | 3.1 | -0.7 | 0.8
COC(=O)c1ccc2c(c1O)C(=O)c1ccccc1C2=O | -3.6 | 9.3* | -3.3 | -3.4 | 0.2 | 0.7
CC(=O)c1ccc(OCc2cn(CC(=O)c3ccc(O)cc3)nn2)c(C)c1 | -6.7 | -2.9 | x | 0.7 | 0.9 | x
C=CCCC1CN(Cc2ccc(OC)cc2)S(=O)(=O)c2c(Oc3ccc(F)cc3OC)cccc2O1 (stereo unspecified) | x | x | x | x | 1.0 | x
CN(C)CCCNc1c2ccccc2nc2ccccc12 | -0.3 | -9.6 | -1.1 | 0.6 | 0.7 | 12.1*
COCCN1C(=O)[C@H]2C[C@@]13O[C@H](C1CCCCC1)N=C3CC1c3ccccc3C[C@@]12C (stereo partly specified) | x | x | x | x | 0.6 | x
COc1ccccc1N1CCN(C(=O)c2cc3c(=O)n(C)c4ccccc4c3n2C)CC1 | 15.3 | 0.0 | -1.7 | 1.1 | 0.3 | 8.8*
COc1ccc(Cl)cc1-c1cc(C(=O)NCc2ccccc2)[nH]n1 | x | 1.5 | x | x | -0.8 | x
COc1cc(CC(=O)NCc2ccc3c(c2)OCO3)cc(OC)c1OC | 2.5 | -1.4 | -3.1 | -3.2 | -0.7 | -3.0
O=S(=O)(NCCc1cccs1)c1ccc(Br)cc1 | -16.1 | -8.1 | 5.5* | -5.0 | 0.7 | 0.7
Cc1cc(OCC(=O)N2CCOCC2)cc2oc(=O)c3ccccc3c12 | 4.7 | -8.6 | -1.8 | -5.2 | 0.2 | 9.5*
CCOC(=O)C1=C(C)Nc2sc(C(=O)c3ccc(OC)cc3)c(N)c2C1c1ccc(C(=O)OC)cc1 (stereo unspecified) | -11.2 | -1.7 | -2.9 | 6.5 | -0.3 | 10.6*
CC(C)Oc1ccc(C(=O)Nc2ccc(N3CCCCC3)cc2)cc1 | -8.5 | -10.6 | -1.7 | -7.8 | -0.7 | -0.2
COc1cc(/C=N/NC(=O)c2cncc(Br)c2)ccc1OC(=O)c1ccc2c(c1)OCO2 | x | x | 46.3* | x | x | 0.1
O=C(CNc1cccc(C(F)(F)F)c1)N/N=C/c1cn(-c2ccccc2)nc1-c1ccccc1 | -8.8 | -8.1 | -2.8 | -18.7 | 4.6* | -1.9
Cc1cccc(C)c1NC(=O)C1(C)CN(S(C)(=O)=O)CC(=O)N1CCOc1ccccc1 (stereo unspecified) | x | x | x | x | -0.4 | x
COc1cc(NC(=O)CCn2c(=S)[nH]c3ccccc3c2=O)cc(OC)c1OC | -12.1 | 0.4 | x | -9.9 | 0.1 | x
Cn1c(=O)c2c(nc(Oc3ccccc3Br)n2C)n(C)c1=O | -1.8 | -1.2 | -2.9 | -3.5 | -0.3 | 10.0*
COc1ccccc1NC(=S)NC(=O)C1CC1 | 13.7 | -0.8 | -4.2 | -8.0 | 2.3 | -4.3
COc1cc(/C=N/N=C2/NC(=O)C(Cc3ccc(F)cc3)S2)ccc1O (stereo unspecified) | 2.9 | -1.6 | -2.4 | 0.7 | 4.2 | -1.9
O=C1/C(=N\S(=O)(=O)c2cccs2)C([n+]2ccccc2)=C([O-])c2ccccc21 | -0.9 | -1.0 | -1.1 | -12.7 | 0.5 | -0.5
O=C(N[C@H](Cc1ccccc1)C(=O)NCc1ccco1)[C@H]1O[C@@H](n2ccc(=O)[nH]c2=O)[C@H](O)[C@@H]1O | x | x | x | x | 0.2 | x
CCC1CCCCN1CCCNC(=O)c1cc2c(=O)[nH]c3ccccc3c2n1C (stereo unspecified) | -2.5 | -1.7 | -1.9 | 1.9 | -0.3 | 8.9*
O=C1c2ccccc2C(=O)N1CCCCN(C(=O)c1ccc([N+](=O)[O-])cc1)c1ccc(Cl)cc1 | 2.1 | -12.8 | 37.2* | -2.2 | 2.0 | 1.2
SMILES | PKA-R1A act | MsrA act | IMP-1 inhibitor | PKA-R2B act | MsrA inh | VIM-2 inhibitor
Cc1ccc(NC(=O)CN(C)C(=O)COC(=O)COc2cc(C)cc(C)c2)cc1 | -0.4 | 1.8 | x | -12.8 | 0.6 | x
O=C1c2cccnc2C(=O)N1Cc1ccc(S(=O)(=O)N2CCN(c3ccc(Cl)cc3)CC2)cc1 | 0.3 | -0.4 | 2.2 | 2.8 | 0.9 | 8.5*
COCc1n[nH]c(=S)n1-c1cccc2ccccc12 | -0.9 | -2.0 | -3.4 | 7.6 | -0.7 | 8.0*
COC(=O)CSc1nnc2cc(C)c3ccccc3n12 | -1.3 | -4.7 | 1.5 | -7.0 | 0.7 | 10.0*
Cc1nnc2c(NC(C)C)nc3ccccc3n12 | 2.5 | -0.1 | -2.6 | 3.1 | -0.2 | 9.0*
Cc1ncsc1CCSc1nc2ccccc2c(=O)n1C | 5.4 | -14.8 | -2.8 | -5.1 | 0.5 | 20.8*
O=C(Nc1scc(-c2ccccc2)c1C(=O)O)c1ccco1 | -10.1 | -3.3 | 4.8* | 1.9 | 2.4 | -1.7
C[C@@H]1CNC(=O)c2c(C(=O)N(C)Cc3ccccc3)ncn21 | x | x | x | x | 1.4 | x
C=CCNC(=S)N/N=C(\C)c1cccnc1 | -0.2 | -3.0 | -3.9 | -4.3 | 1.1 | -0.4
C[C@H](CO)N1C[C@H](C)[C@@H](CN(C)C(=O)Cc2ccccc2)OCc2cn(nn2)CCCC1=O | x | x | x | x | 0.6 | x
CCCCNC(=S)N/N=C/c1ccc(C)s1 | -1.7 | -2.5 | -3.8 | -15.8 | 4.7* | -3.4
S=c1[nH]nc(-c2ccc(Cl)cc2Cl)n1-c1ccc2c(c1)OCCO2 | -5.2 | -5.0 | -5.1 | -8.3 | -1.1 | 9.2*
C[C@@H](C(=O)N=c1sc2ccccc2n1C)N1C(=O)C2CC=CCC2C1=O (stereo partly specified) | -10.8 | -3.7 | x | 11.2 | 0.8 | x
CCC(C)c1ccc(OCc2ccc(C(=O)O)o2)cc1 (stereo unspecified) | -5.9 | 0.1 | -2.0 | 0.5 | -0.7 | -1.4
Cc1nc2ccccc2c2oc(C(=O)N3CCCC(C)C3)cc12 (stereo unspecified) | -8.9 | -5.5 | -0.7 | 2.8 | 0.1 | 9.6*
Cc1ccc(N2CC(C(=O)N/N=C/c3sccc3C)CC2=O)cc1 (stereo unspecified) | -8.1 | -1.9 | -2.1 | -4.1 | 4.6* | -0.4
Cc1cc(/C=C2\SC(=S)NC2=O)c(C)n1-c1ccc(O)cc1 | -4.0 | -7.3 | -1.2 | 8.2 | 0.5 | 8.1*
Cc1c(C)c2c(OCC(=O)N[C@@H](CC(C)C)C(=O)O)cc3c(c2oc1=O)CCC(C)(C)O3 | 0.4 | -1.1 | -0.4 | 0.1 | 1.0 | 2.1
CC(C)CC(=O)Nc1cccc2c1C(=O)N(c1ccccc1)C2=O | -6.2 | -0.5 | 7.5* | -6.0 | -0.5 | -0.7
CC1=CC(=O)C(C(C)C)=C/C1=N/OC(=O)c1cccc([N+](=O)[O-])c1 | 0.6 | 2.4 | -1.0 | -5.1 | 2.3 | -2.2
COc1cc(NC(=O)Cn2c(-c3cncs3)nc3ccccc32)cc(OC)c1OC | 3.4 | -0.9 | -3.4 | 4.6 | -0.1 | 8.6*
COc1cc(NC(=NS(=O)(=O)c2ccccc2)c2ccccc2)ncn1 | -4.2 | 2.5 | x | -4.9 | -0.2 | x
COc1ccc(NC(=O)NCc2cccnc2)c(OC)c1 | -3.7 | -11.3 | 15.6* | -4.5 | -1.2 | 0.0
CCn1c(-c2cccnc2)n[nH]c1=S | -5.3 | 0.6 | -1.9 | -10.1 | -1.2 | -3.8
